Values belong to the molecule of their own block, whether it stands above or below them. Calls of active or inactive are those of the source. The rule behind the calls is not given here.
Key:
[1] = Inhibition of alpha-L-fucosidase
Summary of the method: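 Bovine epididymis alpha-L-fucosidase at pH 5.5 with the matching p-nitrophenyl glycoside as substrate. The reaction was stopped with 400 mM Na2CO3, and released p-nitrophenol was read at 400 nm.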

[2] = molecular target: T1, Sucrase-isomaltase, intestinal (Rattus norvegicus, UniProt P23739); experiment: Inhibition of rat intestinal sucrase
Summary of the method: (§1)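 Enzyme source was brush border membranes prepared from rat small intestine, assayed at pH 5.8 with sucrose (sucrase) or isomaltose (isomaltase) as substrate. Released D-glucose was quantified colorimetrically with a glucose test kit.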

[3] = (§2) Inhibition of almond beta-glucosidase; parameters: species or system Prunus dulcis
Summary of the method: (§3)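 The substrate was the matching p-nitrophenyl glycoside. Reactions were terminated with 400 mM Na2CO3, and liberated p-nitrophenol was measured spectrophotometrically at 400 nm.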

[4] = molecular target: T1, Sucrase-isomaltase, intestinal; experiment: Inhibition of rat intestinal isomaltase; summary of the method: as §1
[5] = tested on: Prunus dulcis; experiment: as §2; summary of the method: as §3
[6] = Inhibition of bovine liver beta-galactosidase; parameters: species or system Bos taurus
Summary of the method: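 Bovine liver beta-galactosidase at pH 6.8 with the matching p-nitrophenyl glycoside substrate. Stopped by adding 400 mM Na2CO3; released p-nitrophenol was measured at 400 nm.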

T1 sequence (P23739 1-1013 limits assumed): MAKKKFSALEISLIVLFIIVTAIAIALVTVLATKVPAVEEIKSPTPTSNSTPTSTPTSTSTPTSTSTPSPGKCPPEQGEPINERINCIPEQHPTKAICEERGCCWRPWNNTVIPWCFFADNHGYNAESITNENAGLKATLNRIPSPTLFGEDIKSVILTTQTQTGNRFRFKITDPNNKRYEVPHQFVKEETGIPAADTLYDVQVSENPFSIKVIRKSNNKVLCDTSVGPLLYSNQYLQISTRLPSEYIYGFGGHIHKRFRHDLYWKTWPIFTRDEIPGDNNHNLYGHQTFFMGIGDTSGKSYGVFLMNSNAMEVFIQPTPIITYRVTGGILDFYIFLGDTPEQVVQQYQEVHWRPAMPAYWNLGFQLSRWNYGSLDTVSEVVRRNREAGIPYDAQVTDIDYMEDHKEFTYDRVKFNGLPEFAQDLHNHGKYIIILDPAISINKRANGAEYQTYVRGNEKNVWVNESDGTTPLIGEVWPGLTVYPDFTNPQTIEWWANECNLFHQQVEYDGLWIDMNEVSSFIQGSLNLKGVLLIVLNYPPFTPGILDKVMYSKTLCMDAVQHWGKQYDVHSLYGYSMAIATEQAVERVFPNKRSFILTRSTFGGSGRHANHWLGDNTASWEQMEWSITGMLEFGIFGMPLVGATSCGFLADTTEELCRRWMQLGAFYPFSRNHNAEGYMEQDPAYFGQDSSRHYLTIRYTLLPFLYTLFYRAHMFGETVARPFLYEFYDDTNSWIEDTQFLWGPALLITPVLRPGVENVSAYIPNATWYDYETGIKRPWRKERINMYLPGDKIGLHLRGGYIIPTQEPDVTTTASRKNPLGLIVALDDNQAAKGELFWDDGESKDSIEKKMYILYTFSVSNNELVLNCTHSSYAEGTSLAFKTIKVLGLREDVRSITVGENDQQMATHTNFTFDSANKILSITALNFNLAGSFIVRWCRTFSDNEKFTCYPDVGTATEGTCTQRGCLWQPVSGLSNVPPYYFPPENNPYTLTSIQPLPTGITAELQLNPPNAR
T1 sequence (P23739 1014-1841 limits assumed): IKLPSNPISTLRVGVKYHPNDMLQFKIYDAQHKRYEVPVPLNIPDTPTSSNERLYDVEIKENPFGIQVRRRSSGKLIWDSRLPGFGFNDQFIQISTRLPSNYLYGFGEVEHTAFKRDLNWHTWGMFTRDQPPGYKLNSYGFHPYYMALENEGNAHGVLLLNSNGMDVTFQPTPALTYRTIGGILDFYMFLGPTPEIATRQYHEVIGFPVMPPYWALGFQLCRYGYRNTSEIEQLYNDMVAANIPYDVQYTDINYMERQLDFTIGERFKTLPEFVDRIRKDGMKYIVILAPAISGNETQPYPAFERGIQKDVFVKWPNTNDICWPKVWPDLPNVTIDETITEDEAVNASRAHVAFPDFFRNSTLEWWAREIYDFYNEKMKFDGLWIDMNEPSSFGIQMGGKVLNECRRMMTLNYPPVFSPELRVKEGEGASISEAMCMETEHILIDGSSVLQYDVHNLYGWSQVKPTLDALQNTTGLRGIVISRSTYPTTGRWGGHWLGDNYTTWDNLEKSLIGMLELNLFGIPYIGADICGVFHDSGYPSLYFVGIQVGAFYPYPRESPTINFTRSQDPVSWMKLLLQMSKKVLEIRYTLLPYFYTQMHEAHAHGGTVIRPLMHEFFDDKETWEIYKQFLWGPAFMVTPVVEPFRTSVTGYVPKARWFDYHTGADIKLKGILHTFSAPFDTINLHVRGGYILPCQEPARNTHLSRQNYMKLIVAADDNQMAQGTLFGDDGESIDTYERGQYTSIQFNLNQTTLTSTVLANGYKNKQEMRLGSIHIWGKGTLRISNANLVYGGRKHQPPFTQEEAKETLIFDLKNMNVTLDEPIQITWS

- Ki [1]: 19 µM
SMILES: OC[C@H]1O[C@H](OC[C@H]2NC[C@@H](O)[C@@H](O)[C@@H]2O)[C@H](O)[C@@H](O)[C@@H]1O

- IC50 [2]: 1000 µM
- IC50 [3]: 320 µM
- IC50 [4]: 1000 µM
SMILES: OC[C@@H]1N[C@H](CO)[C@@H](O)[C@@H]1O

- Activity [5]: inactive
- IC50 [6]: 270 µM
SMILES: OC[C@H]1N[C@H](CO)[C@@H](O[C@@H]2O[C@H](CO)[C@@H](O)[C@H](O)[C@H]2O)[C@@H]1O

- Activity [1]: inactive
SMILES: OC[C@H]1NC[C@@H](O[C@H]2O[C@H](CO)[C@H](O)[C@H](O)[C@H]2O)[C@@H](O)[C@@H]1O

- IC50 [3]: 7.8 µM
- IC50 [6]: 3.3 µM
SMILES: OC[C@H]1N[C@H](CO)[C@@H](O)[C@H]1O

- Ki [1]: 0.06 µM
SMILES: C[C@@H]1O[C@@H](O[C@@H]2CN[C@H](CO)[C@@H](O)[C@@H]2O)[C@H](O)[C@H](O)[C@H]1O

- Activity [1]: inactive
SMILES: OC[C@H]1NC[C@@H](O)[C@@H](O[C@@H]2O[C@H](CO)[C@@H](O)[C@H](O)[C@H]2O)[C@@H]1O

- Activity [1]: inactive
SMILES: OC[C@H]1NC[C@@H](O[C@@H]2O[C@H](CO)[C@@H](O)[C@H](O)[C@H]2O)[C@@H](O)[C@@H]1O

- Activity [1]: inactive
SMILES: OC[C@H]1NC[C@@H](O)[C@@H](O)[C@@H]1O[C@@H]1O[C@H](CO)[C@@H](O)[C@H](O)[C@H]1O

Source: ChEMBL document CHEMBL1141778, “Iminosugar-producing Thai medicinal plants” (J Nat Prod, 2005)
